Results as given in article PMC5756543 (The Journal of Nutritional Biochemistry, 2017).

Key:
[1] = system: Caco-2 cells; assay: FA transport and metabolism across differentiated Caco-2 monolayers; assay type: in vitro ADME, human; details: for effect on transepithelial transport of FA (apical to basolateral): vs untreated (abstract, discussion); for effect on FA-sul in apical compartment / increase of FA-glu in basal compartment: n=6, P<.01
How it was run: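 Caco-2 monolayers were pretreated apically with 1 mM SCFA/lactate or mix from day 7 and used at 21–23 days after 30 min HBSS (pH 7.4) equilibration at 37°C; monolayers with TEER <930 Ω cm2 were discarded. Apical 500 µM test compound was applied for 1 h. Apical and basal samples were stabilised with ascorbic acid and spiked with acetic acid (10 mM final) and DMCA internal standard (10 µM final). LC-MS/MS MRM quantified parent and conjugates. Six biological replicates in duplicate; t test.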

[2] = system: Caco-2 cells; assay: HT transport and phase II metabolism across differentiated Caco-2 monolayers; assay type: in vitro ADME, human; details: for rate of appearance of HT conjugate in apical compartment / rate of appearance of HT conjugate in basal compartment: 20 μM HT apical, HT-7-sul as HT-3′-sul equivalents; for decrease of HT-3′-glu 2 formation: acetate: in both compartments; for effect on efflux of HT-7-glu to both compartments: chronic treatment 1 mM 14 days (discussion)
How it was run: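 Caco-2 monolayers on transwells were pretreated apically with 1 mM SCFA/lactate or mix from day 7 to day 21–23. Cells were equilibrated in HBSS (1.8 mM CaCl2, pH 7.4) for 30 min at 37°C, and monolayers below 930 Ω cm2 TEER were discarded. Apical 20 µM test compound was applied for 1 h. Both compartments were sampled with 100 µM ascorbic acid and analysed by LC-MS/MS MRM (daidzein internal standard, matrix-matched calibration). n=6 in duplicate; t test.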

[3] = system: Caco-2 cells; assay: SA transport across differentiated Caco-2 monolayers; assay type: in vitro ADME, human; details: for effect on SA transport / increase of SA in the basolateral compartment: 1 mM 14 days, vs untreated cells; for increase of SA in the basolateral compartment: n=6, P=.003
How it was run: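 Pretreated Caco-2 transwell monolayers (1 mM apical SCFA/lactate or mix from day 7, used at 21–23 days) were equilibrated in HBSS (pH 7.4) for 30 min at 37°C; monolayers under 930 Ω cm2 TEER were excluded. Apical 1 mM MCT substrate was incubated for 30 min. Both compartments were analysed by HPLC-UV at 303 nm, with DMCA internal standard at 326 nm. Six biological replicates in duplicate; t test, P<.01.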

[4] = system: MCT1 (SLC16A1) mRNA; assay: MCT1 gene expression by ddPCR in Caco-2 cells; assay type: cell-based, human; details: 1 mM 14 days, vs control
How it was run: (§1)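 Caco-2 cells were seeded on transwells at 6×104 cm−2 and grown 21–23 days. From day 7 the apical medium was FBS-free with 1 mM Na-acetate, -propionate, -butyrate, -lactate or an equimolar mix (0.25 mM each); basal medium had 20% FBS; 0.1% DMSO served as control. RNA (1 µg) was reverse-transcribed. Duplex TaqMan ddPCR used 0.65 ng cDNA per reaction, with target FAM and TBP VIC. Copies/ng cDNA were derived by Poisson analysis. Four biological replicates from two seedings, each with three technical replicates; t test.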

[5] = system: MCT4 (SLC16A3) mRNA; assay: MCT4 gene expression by ddPCR in Caco-2 cells; assay type: cell-based, human; details: vs control; for increase of MCT4 mRNA: 1 mM 14 days (mix 0.25 mM each), n=4
How it was run: as §1

[6] = system: ABCG2 mRNA; assay: ABCG2 gene expression by ddPCR in Caco-2 cells; assay type: cell-based, human; details: vs control; for effect on ABCG2 mRNA: 1 mM 14 days; for decrease of ABCG2 mRNA: 1 mM 14 days (mix 0.25 mM each)
How it was run: as §1

[7] = system: MCT1 protein; assay: MCT1 protein abundance by ProteinSimple WES in Caco-2 cells; assay type: cell-based, human; details: 1 mM 14 days, vs control
[8] = system: UGT1A protein; assay: UGT1A protein abundance by ProteinSimple WES in Caco-2 cells; assay type: cell-based, human; details: 1 mM 14 days; for decrease of UGT1A protein levels: vs control; for effect on UGT1A protein: vs control (discussion)
[9] = system: Caco-2 cells; assay: Transepithelial Electrical Resistance; assay type: cell-based, human; details: 1 mM apical pretreatment 14 days, n=36; for average TEER value after pretreatment: untreated 1149±23
How it was run: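 Caco-2 cells were seeded on transwells at 6×104 cm−2 and exposed apically from day 7 to 1 mM Na-acetate, -propionate, -butyrate, -lactate or mix in FBS-free medium (basal 20% FBS; 0.1% DMSO control). At 21–23 days, after HBSS washes and 30 min equilibration at 37°C, 10% CO2, TEER was measured with a voltohmmeter; t test.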

[10] = system: MCT4 protein; assay: MCT4 protein abundance by ProteinSimple WES in Caco-2 cells; assay type: cell-based, human; details: 1 mM 14 days (mix 0.25 mM each), vs control
[11] = system: ABCG2 protein; assay: ABCG2 protein abundance by ProteinSimple WES in Caco-2 cells; assay type: cell-based, human; details: vs control; for decrease of ABCG2 protein levels: 1 mM 14 days
How it was run: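 Transwell Caco-2 monolayers received 1 mM apical SCFA/lactate or mix (0.25 mM each) from day 7 and were lysed at 21–23 days in Bicine-CHAPS with inhibitors, then BCA-quantified. For capillary WES, 1.5 mg/ml lysate was used with 95°C denaturation for 5 min. α-Tubulin loading control came from the same sample in separate capillaries. Peak areas were quantified. Mean of 3–6 biological replicates ±S.E.M.; t test.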

[12] = 1 mM 14 days, vs untreated, n=6, P<.01
[13] = 1 mM 14 days, vs untreated, n=6, P<.001

In the case of `COc1cc(/C=C/C(=O)O)ccc1O` [FA, ferulic acid], the “FA transported to the basal compartment” value ([1]; untreated cells, 500 μM FA (1 μmol) apical, 1 h) was 1.73 ± 0.17 nmol/min and the “FA transported to basal compartment, share of added FA” value ([1]; untreated cells, after 1 h) was 10.4%.
In the case of `COc1ccc([C@@H]2CC(=O)c3c(O)cc(O)cc3O2)cc1O` [HT, hesperetin], the “HT transported unchanged to the basolateral compartment” value ([2]; cells not treated with SCFA, 20 μM HT (40 nmol) apical, 1 h) was 87 ± 26 pmol/min and the “HT transported to basolateral compartment, share of HT added apically” value ([2]; cells not treated with SCFA, after 60 min incubation) was 13%.
For `COc1ccc(C2CC(=O)c3c(O)cc(O)cc3O2)cc1OS(=O)(=O)O` (centres unmarked) [HT-3′-sul, hesperetin-3′-O-sulfate], the “rate of appearance of HT conjugate in apical compartment” value (“rate … in apical compartment” below) ([2]; untreated cells, 1 h) was 2.8 ± 0.1 pmol/min and the “rate of appearance of HT conjugate in basal compartment” value (“rate … in basal compartment” below) ([2]; untreated cells, 1 h) was 2.53 ± 0.06 pmol/min.
In the case of `COc1ccc([C@@H]2CC(=O)c3c(O)cc(O[C@@H]4O[C@H](C(=O)O)[C@@H](O)[C@H](O)[C@H]4O)cc3O2)cc1O` [HT-7-glu, Hesperetin-7-O-glucuronide], the “conjugate formed (basal + apical) as share of original HT added apically” value ([2]; untreated cells, 1 h) was 2.4%, the “rate … in apical compartment” value ([2]; untreated cells, 1 h) was 3.87 ± 0.07 pmol/min and the “rate … in basal compartment” value ([2]; untreated cells, 1 h) was 12.33 ± 0.57 pmol/min.
With `COc1ccc([C@@H]2CC(=O)c3c(O)cc(OS(=O)(=O)O)cc3O2)cc1O` [HT-7-sul, hesperetin-7-O-sulfate] the “rate … in apical compartment” value ([2]; untreated cells, 1 h) was 2.6 ± 0.06 pmol/min and the “rate … in basal compartment” value ([2]; untreated cells, 1 h) was 1.9 ± 0.03 pmol/min.
In the case of `O=C(O)c1ccccc1O` [SA, salicylic acid, reference compound], the “SA transported to the basolateral side, share of original amount added apically” value ([3]; 1 mM SA apical, within 30 min) was ~ 10%.
`CC(=O)[O-].[Na+]` [acetate, Na-acetate] was tested, and the “effect on HT-3′-sul efflux to the apical direction” value (shortened to “effect on HT-3′-sul efflux”) ([2]; 1 mM 14 days, vs untreated) was “lower”, the “decrease of HT-3′-glu 2 formation” value [2, 12] was 20% and the “effect on FA transport and metabolism” value ([1]; 1 mM 14 days, vs untreated) was “no effect”. The “effect on SA transport” value [3] was “did not affect”, the “increase of MCT1 mRNA” value ([4]; n=4, P≤.02) was ~ 20% and the “increase of MCT4 mRNA” value [5] was ~ 20%. The “effect on ABCG2 mRNA” value [6] was “unaffected”, the “decrease of MCT1 protein” value ([7]; n=3, P<.005) was ~ 30% and the “decrease of UGT1A protein levels” value [8] was ~ 25%.
In the case of `CCCC(=O)O` [butyrate, Na-butyrate], the “average TEER value after pretreatment” value [9] was 1066±31 Ω cm^2, the “decrease of average TEER values” ([9]; vs untreated cells) was 7% and the “effect on HT-3′-sul efflux” value ([2]; 1 mM 14 days, vs untreated) was “lower”. The “increase of HT-7-glu in basal compartment” value [2, 12] was 23%, the “decrease of HT-3′-glu 2 formation” value [2, 12] was 30–40% and the “effect on efflux of HT-7-glu to both compartments” value [2] was “increased”. The “effect on transepithelial transport of FA (apical to basolateral)” value ([1]; 1 mM 14 days) was “strongly enhanced”, the “effect on FA-sul in apical compartment” value ([1]; 1 mM 14 days, vs untreated) was “lower” and the “increase of FA-glu in basal compartment” value ([1]; 1 mM 14 days, vs untreated) was ~ 40%. The “increase of SA in the basolateral compartment” value [3] was 32%, the “decrease of MCT1 mRNA” value [4] was ~ 30% and the “effect on MCT4 mRNA” value ([5]; 1 mM 14 days) was “not affected”. The “effect on ABCG2 mRNA” value [6] was “decreased”, the “increase of MCT1 protein” value ([7]; n=3, P=.01) was ~ 40% and the “effect on MCT4 protein levels” value [10] was “not affected”. The “effect on ABCG2 protein levels” value ([11]; 1 mM 14 days (mix 0.25 mM each)) was “not reflected in protein changes” and the “effect on UGT1A protein” value [8] was “did not affect”.
For `CC(O)C(=O)[O-].[Na+]` (centres unmarked) [lactate, Na-lactate], the “average TEER value after pretreatment” value [9] was 1232±25 Ω cm^2, the “increase of TEER (resistance)” value ([9]; vs untreated cells) was 7% and the “decrease of all HT phase II conjugates in apical compartment” value ([2]; 1 mM 14 days, vs untreated) was 13–40%. For the same molecule, the “effect on HT-3′-sul efflux” value ([2]; 1 mM 14 days, vs untreated) was “lower”, the “effect on HT-3′-glu 1 in basolateral side” value [2, 12] was “substantially decreased” and the “effect on HT-3′-glu 2 in basolateral side” value [2, 12] was “substantially decreased”. For the same molecule, the “effect on FA-sul in basolateral compartment” value ([1]; 1 mM 14 days, vs untreated) was “substantially decreased”, the “effect on FA-sul in apical compartment” value ([1]; 1 mM 14 days, vs untreated) was “substantially decreased” and the “effect on SA transport” value [3] was “did not affect”. For the same molecule, the “decrease of MCT1 mRNA” value [4] was 20–30%, the “decrease of MCT4 mRNA” value ([5]; 1 mM 14 days, P<.001) was 20–30% and the “decrease of ABCG2 mRNA” value [6] was 20–30%. For the same molecule, the “decrease of ABCG2 protein levels” value [11] was ~ 50% and the “decrease of UGT1A protein levels” value [8] was ~ 30%.
In the case of `CCC(=O)[O-].[Na+]` [propionate, Na-propionate], the “effect on HT-3′-sul basolateral transport” value ([2]; 1 mM 14 days, vs untreated) was “stimulated”, the “effect on HT-7-sul basolateral transport” value ([2]; 1 mM 14 days, vs untreated) was “stimulated” and the “increase of HT-3′-glu 1 in basolateral side” value [2, 12] was 34%. For the same molecule, the “increase of HT-7-glu in basal compartment” value [2, 12] was 42%, the “effect on efflux of HT-7-glu to both compartments” value [2] was “increased” and the “effect on FA-sul in basolateral compartment” value ([1]; 1 mM 14 days, vs untreated) was “favored over efflux to the apical compartment”. The “increase of FA-glu in apical compartment” value ([1]; 1 mM 14 days, vs untreated) was 72%, the “effect on transepithelial transport of FA (apical to basolateral)” value ([1]; 1 mM 14 days) was “strongly enhanced” and the “higher concentration of DHFA in apical compartment” value [1, 13] was 4.1 fold. The “higher concentration of DHFA in basal compartment” value [1, 13] was 3.4 fold, the “increase of FA-glu in basal compartment” value ([1]; 1 mM 14 days, vs untreated) was 83% and the “increase of SA in the basolateral compartment” value [3] was 21%. For the same molecule, the “effect on MCT1 gene expression” value [4] was “unchanged”, the “increase of MCT4 mRNA” value [5] was ~ 29% and the “decrease of ABCG2 mRNA” value [6] was ~ 18%. For the same molecule, the “effect on MCT1 protein levels” value [7] was “without significant effects”, the “effect on MCT4 protein levels” value [10] was “without significant effects” and the “decrease of ABCG2 protein levels” value [11] was ~ 40%. The “effect on UGT1A protein” value [8] was “did not affect”.
